These results are taken from ChEMBL document CHEMBL4138055, “Determination and reduction of translocator protein (TSPO) ligand rs6971 discrimination” (Medchemcomm, 2017).

In assay [1] the test system is HEK-293T. The assay is described as follows: Cytotoxicity against HEK293T cells expressing human wild type TSPO assessed as decrease in cell viability after 48 hrs by CellTiter blue assay. In kind it is functional, cell-based. Summed up:
(§1)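 Stable TSPO WT or A147T 293T cells at 8.75 × 10³ cells/well on poly-L-lysine-coated plates, exposed next day to vehicle or compound (1–100 μM) for 48 h. CellTiter Blue (resazurin to resorufin) added for 4 h at 37 °C, fluorescence read at Ex560/Em590 nm.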
A general note: Resazurin is reduced to fluorescent resorufin, in cell work by metabolically active cells.

Assay [2] relates to HEK-293T. The assay can be described thus: Cytotoxicity against HEK293T cells expressing human TSPO A147T mutant assessed as decrease in cell viability after 48 hrs by CellTiter blue assay. The assay is classed as functional, cell-based. Summed up: as §1
Assay [3] has as its system HEK-293T. The assay is described as follows: Antiproliferative activity against HEK293T cells expressing human wild type TSPO after 48 hrs by BrdU incorporation assay. In kind it is functional, cell-based. In a few lines:
(§2)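 293T cells stably expressing human TSPO WT or A147T (lentiviral, puromycin-selected) seeded at 8.75 × 10³ cells/well on poly-L-lysine-coated plates, treated next day with vehicle or compound (1–100 μM) for 48 h. BrdU added for 4 h at 37 °C, incorporation detected by ELISA, absorbance read at 450 nm.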

The test system of assay [4] is HEK-293T. The assay can be described thus: Antiproliferative activity against HEK293T cells expressing human TSPO A147T mutant after 48 hrs by BrdU incorporation assay. The assay is classed as functional, cell-based. Summed up: as §2
Assay [5] is filed under the species Homo sapiens. The assay is described as follows: Selectivity ratio of Ki for human TSPO A147T mutant to Ki for human wild type TSPO.
Assay [6] deals with T1, Translocator protein (Homo sapiens, UniProt P30536). The assay can be described thus: Displacement of [3H]PK11195 from human wild type TSPO expressed in HEK293T cell membranes after 90 mins by scintillation counting method. (In general: Loss of bound radioactivity is the signal in a displacement assay; it reports binding, not function.)
Assay [7] is described as follows: Selectivity ratio of IC50 for HEK293T cells expressing human TSPO A147T mutant assessed as decrease in cell viability to IC50 for HEK293T cells expressing human wild type TSPO assessed as decrease in cell viability. In kind it is functional.
Assay [8] can be described thus: Selectivity ratio of IC50 for HEK293T cells expressing human TSPO A147T mutant assessed as decrease in cell proliferation to IC50 for HEK293T cells expressing human wild type TSPO assessed as decrease in cell proliferation. In kind it is functional.
In assay [9] the target is T1, Translocator protein. The assay can be described thus: Ratio of Ki for displacement of [3H]PK11195 from human brain TSPO isolated from low affinity binder patient to Ki for [3H]PK11195 from human brain TSPO isolated from high affinity binder patient.

T1 sequence (P30536 whole entry): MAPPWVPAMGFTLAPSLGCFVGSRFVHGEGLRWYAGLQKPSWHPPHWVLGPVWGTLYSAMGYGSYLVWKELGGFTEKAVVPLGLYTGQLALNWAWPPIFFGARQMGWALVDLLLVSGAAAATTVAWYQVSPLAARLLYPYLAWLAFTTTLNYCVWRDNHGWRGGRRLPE

On to `CCC(C)N(C)C(=O)c1cc2ccccc2c(-c2ccccc2Cl)n1` (centres undefined) [PK-11195], for which the IC50 in assay [1] is 67.4 µM; in assay [2], 69.2 µM; in assay [3] it was more than 100 µM; in [4], more than 100 µM.
With `CCN(CC)C(=O)Cn1c2ccccc2c2cc(-c3ccccc3)ccc21`, the IC50 was 23.7 µM in assay [1], 22.9 µM in assay [2], 50.5 µM in assay [3] and 47.1 µM in assay [4]. Further, the Ratio Ki in assay [5] was determined as 5.1. In [6], the Ki was found to be 0.0316 µM. Moreover, the “Ratio IC50” value worked out at 1 in [7] and 0.9 in assay [8].
On to `CCN(CC)C(=O)Cc1c(-c2ccc(OC)cc2)nn2c(C)cc(C)nc12`, for which the IC50 in assay [1], in assay [2], in assay [3] and in assay [4] was more than 100 µM throughout.
Regarding `CCN(CC)C(=O)Cn1c2ccccc2c2cc(-c3ccccc3OC)ccc21`, the Ratio Ki in [5] turned out to be 5.4. The Ki in [6] was 0.0254 µM.
In assay [6], `CCN(Cc1ccccc1)C(=O)Cn1c2ccccc2c2cc(Br)ccc21` gave an inhibitory constant (Ki) of 0.0543 µM. That is a double-digit nanomolar value.
For `CCN(CC)C(=O)Cn1c2ccccc2c2ccccc21`, the Ratio Ki in assay [5] came to 5.9. In addition, the Ki in assay [6] stood at 0.0301 µM.
Consider `CCN(Cc1ccccc1)C(=O)Cn1c2ccccc2c2ccccc21`, for which the half-inhibitory concentration (IC50) in assay [1], in [2], in assay [3] and in assay [4] was more than 100 µM each time. In [5], the Ratio Ki was 5. This compound returned a Ki in [6] of 0.0916 µM.
`CCN(CC)C(=O)Cn1c2ccccc2c2cc(Br)ccc21`: the Ratio Ki in [5] amounted to 5.1. This compound also displayed a Ki in assay [6] of 0.0315 µM.
Take `CCN(Cc1ccccc1)C(=O)Cn1c(=O)n(C)c2cnc(-c3ccccc3)nc21`: the IC50 in assay [1] was 29.5 µM; in assay [2] it was 26.2 µM; in assay [3] it was more than 100 µM; in assay [4], more than 100 µM. The figures for the Ratio Ki in assay [5] and in assay [9] were 4.9 and 12.6, respectively. In assay [6], this compound displayed a Ki of 0.0064 µM. For the same compound, in assay [7], the “Ratio IC50” value worked out at 0.9.
Consider `CCN(CC)C(=O)Cn1c2ccccc2c2cc(-c3ccc(OC)cc3)ccc21`, for which the Ratio Ki in assay [5] came out at 3.2. The compound further showed a Ki in assay [6] of 0.0289 µM.

By IC50 is commonly meant the concentration needed to halve the response being measured. What is called Ki is a measure of affinity in units of concentration, obtained from inhibition or displacement.
